Experimental data from ChEMBL document CHEMBL1177847, “Combating oxidative stress in epilepsy: design, synthesis, quantum chemical studies and anticonvulsant evaluation of 1-(substituted benzylidene/ethylidene)-4-(naphthalen-1-yl)semicarbazides” (Eur J Med Chem, 2010).
Activity calls are given as the source filed them. The rule behind the calls is not given here.

Experiments:
Mus musculus [1] = assay: Neurotoxicity in ip dosed Swiss albino mouse assessed as impair in motor coordination at 300 mg/kg, ip after 4 hrs by rotarod test; type: toxicity, organism-based; design: dose 300 mg/kg, route intraperitoneal; settings: in vivo
Summary of the method: (§1)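 Rotarod motor-impairment test in male Swiss albino mice dosed i.p. at 30, 100 or 300 mg/kg in 5% gum acacia/water. Mice that fell off the rotating rod within 30 s during pretraining were excluded. The dose at which animals fell off was recorded at 0.5 and 4 h.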

Mus musculus [2] = assay: Neurotoxicity in ip dosed Swiss albino mouse assessed as impair in motor coordination at 300 mg/kg, ip after 0.5 hrs by rotarod test; type: toxicity, organism-based; design: dose 300 mg/kg, route intraperitoneal; settings: in vivo; summary of the method: as §1
Mus musculus [3] = assay: Anticonvulsant activity against subcutaneous pentylenetetrazole-induced seizures in ip dosed Swiss albino mouse assessed as minimum effective dose after 0.5 hrs; type: functional; settings: read-out: MED
Summary of the method: (§2)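 Male Swiss albino mice (18–25 g) were dosed i.p. with the compound in 5% gum acacia/water at 30, 100 or 300 mg/kg. Thirty minutes later they received PTZ 85 mg/kg (CD97) and were watched for seizures over 4 h. Readings at 0.5 and 4 h gave the lowest dose active in half or more of the animals. Myoclonic jerks were noted separately.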

Mus musculus [4] = assay: Anticonvulsant activity against subcutaneous pentylenetetrazole-induced seizures in Swiss albino mouse at 300 mg/kg, ip after 4 hrs; type: functional, organism-based; design: dose 300 mg/kg; summary of the method: as §2
Mus musculus [5] = assay: Anticonvulsant activity against maximal electroshock-induced seizures in Swiss albino mouse at 300 mg/kg, ip after 0.5 hrs; type: functional, organism-based; design: dose 300 mg/kg
Summary of the method: (§3)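 Male Swiss albino mice (18–25 g) received the compound suspended in 5% gum acacia/water, i.p. at 30, 100 and 300 mg/kg (one to four animals per dose). Maximal electroshock was applied at 0.5 and 4 h. Protection meant abolition of the hind limb tonic extensor component. The lowest dose protecting half or more of the mice was recorded.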

Mus musculus [6] = assay: Anticonvulsant activity against maximal electroshock-induced seizures in Swiss albino mouse at 300 mg/kg, ip after 4 hrs; type: functional, organism-based; design: dose 300 mg/kg; summary of the method: as §3
Mus musculus [7] = assay: Neurotoxicity in ip dosed Swiss albino mouse assessed as minimum dose required to cause impair in motor coordination after 0.5 hrs by rotarod test; type: toxicity, organism-based; settings: in vivo; summary of the method: as §1
Mus musculus [8] = assay: Anticonvulsant activity against maximal electroshock-induced seizures in ip dosed Swiss albino mouse assessed as minimum effective dose after 0.5 hrs; type: functional; settings: read-out: MED; summary of the method: as §3
Mus musculus [9] = assay: Toxicity in subcutaneous pentylenetetrazole-induced Swiss albino mouse assessed as death at 30 to 300 mg/kg, ip after 0.5 hrs; type: organism-based; design: dose 30-300 mg/kg
Summary of the method: (§4)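 Male Swiss albino mice (18–25 g) given compound suspended in 5% gum acacia/water, i.p. at 30, 100 or 300 mg/kg, one to four animals per dose. PTZ at 85 mg/kg was injected 30 min after compound. Animals were examined 0.5 and 4 h after administration, and death following tonic extension was noted. The maximum dose was 300 mg/kg.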

Mus musculus [10] = assay: Neurotoxicity in ip dosed Swiss albino mouse assessed as minimum dose required to cause impair in motor coordination after 4 hrs by rotarod test; type: toxicity, organism-based; settings: in vivo; summary of the method: as §1
Mus musculus [11] = assay: Anticonvulsant activity against maximal electroshock-induced seizures in ip dosed Swiss albino mouse assessed as minimum effective dose after 4 hrs; type: functional; settings: read-out: MED; summary of the method: as §3
Mus musculus [12] = assay: Toxicity in subcutaneous pentylenetetrazole-induced Swiss albino mouse assessed as death at 30 to 300 mg/kg, ip after 4 hrs; type: organism-based; design: dose 30-300 mg/kg; summary of the method: as §4
Mus musculus [13] = assay: Anticonvulsant activity against subcutaneous pentylenetetrazole-induced seizures in ip dosed Swiss albino mouse assessed as minimum effective dose after 4 hrs; type: functional; settings: read-out: MED; summary of the method: as §2
Mus musculus [14] = assay: Restoration of SOD activity in subcutaneous pentylenetetrazole treated Swiss albino mouse brain assessed per mg of protein at 100 mg/kg, ip after 4 hrs; type: functional; settings: route intraperitoneal
Summary of the method: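 The ethanol phase of an ethanol/chloroform (5:3) extract of brain supernatant was used, from PTZ-treated mice 4 h after 100 mg/kg i.p. Superoxide was generated by xanthine–xanthine oxidase at pH 10.2 with NBT, 20 min at 25 °C. The reaction was stopped with CuCl2 and read at 560 nm. One unit gives 50% inhibition of NBT reduction; results are expressed as U/mg protein. n = 6.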

Mus musculus [15] = assay: Restoration of GSH peroxidase activity in subcutaneous pentylenetetrazole treated Swiss albino mouse brain assessed per mg of protein at 100 mg/kg, ip after 4 hrs; type: functional; settings: route intraperitoneal
Summary of the method: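 Brain homogenate came from PTZ-treated mice 4 h after 100 mg/kg i.p. dosing, using the 10500 × g supernatant. Samples were equilibrated 5 min at 25 °C, started with H2O2, and A340 was followed for 5 min. n = 6.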

Mus musculus [16] = assay: Toxicity in subcutaneous pentylenetetrazole-induced Swiss albino mouse assessed as myoclonic jerks at 100 mg/kg, ip after 0.5 hrs; type: organism-based; design: dose 100 mg/kg; summary of the method: as §2
Mus musculus [17] = assay: Restoration of GSH level in subcutaneous pentylenetetrazole treated Swiss albino mouse brain assessed per gram of tissue at 100 mg/kg, ip after 4 hrs; type: functional; settings: route intraperitoneal
Summary of the method: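 Brains were taken from PTZ-treated mice 4 h after 100 mg/kg i.p. dosing. Tissue was deproteinized with an equal volume of 10% TCA for 2 h at 4 °C and centrifuged at 2000 g for 15 min. The supernatant was mixed with 0.4 M Tris (pH 8.9) containing 0.02 M EDTA, and 0.01 M DTNB was added before spectrophotometric reading. n = 6.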

Mus musculus [18] = assay: Reduction of lipid peroxidation in subcutaneous pentylenetetrazole treated Swiss albino mouse brain assessed reduction of malondialdehyde level per mg of protein at 100 mg/kg, ip after 4 hrs by TBARS assay; type: functional; settings: route intraperitoneal
Summary of the method: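 PTZ-treated mice were dosed at 100 mg/kg i.p. and decapitated 4 h after the last injection. Brains were homogenized in four volumes of ice-cold 50 mM Tris-HCl, pH 7.4, and spun at 3000 × g for 15 min. TBARS in the supernatant was read at 532 nm in the upper organic layer and expressed as nmol MDA/mg protein. n = 6, mean ± S.E.M.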

Mus musculus [19] = assay: Anticonvulsant activity against subcutaneous pentylenetetrazole-induced seizures in Swiss albino mouse at 300 mg/kg, ip after 0.5 hrs; type: functional, organism-based; design: dose 300 mg/kg; summary of the method: as §2
Mus musculus [20] = assay: Toxicity in subcutaneous pentylenetetrazole-induced Swiss albino mouse assessed as myoclonic jerks at 300 mg/kg, ip after 0.5 hrs; type: organism-based; design: dose 300 mg/kg; summary of the method: as §2

SMILES | Activity (Mus musculus [1]) | Activity (Mus musculus [2]) | minimal effective dose (Mus musculus [3]) | Activity (Mus musculus [4]) | Activity (Mus musculus [5]) | Activity (Mus musculus [6]) | Activity (Mus musculus [7]) | minimal effective dose (Mus musculus [8]) | Activity (Mus musculus [9]) | Activity (Mus musculus [10]) | minimal effective dose (Mus musculus [11]) | Activity (Mus musculus [12]) | minimal effective dose (Mus musculus [13]) | Activity (Mus musculus [14]) | Activity (Mus musculus [15]) | Activity (Mus musculus [16]) | Activity (Mus musculus [17]) | Activity (Mus musculus [18]) | Activity (Mus musculus [19]) | Activity (Mus musculus [20])
CCC1(C)CC(=O)NC1=O (centres undefined) [ETHOSUXIMIDE] | Non-toxic | Non-toxic | 300 mg/kg | inactive | inactive | inactive | – | – | – | – | – | – | – | – | – | – | – | – | – | –
COc1ccc(/C=N/NC(=O)Nc2cccc3ccccc23)cc1 | Non-toxic | – | – | inactive | – | inactive | 300 mg/kg | 300 mg/kg | Toxic | – | – | – | – | – | – | – | – | – | – | –
O=C(N/N=C/c1ccc(F)cc1)Nc1cccc2ccccc12 | – | Non-toxic | 300 mg/kg | – | inactive | – | – | – | – | 100 mg/kg | 300 mg/kg | Toxic | – | – | – | – | – | – | – | –
O=C(N/N=C/c1ccc([N+](=O)[O-])cc1)Nc1cccc2ccccc12 | – | Non-toxic | – | – | – | – | – | 300 mg/kg | – | 300 mg/kg | 300 mg/kg | – | 300 mg/kg | 1.73 U | 1.47 U | Toxic | 16.76 µg | 3.39 nmol | – | –
O=C1NC(=O)C(c2ccccc2)(c2ccccc2)N1 [PHENYTOIN] | – | – | – | inactive | – | – | 100 mg/kg | 30 mg/kg | – | 100 mg/kg | 30 mg/kg | – | – | – | – | – | – | – | inactive | –
CCCC(CCC)C(=O)O [VALPROIC ACID] | Non-toxic | Non-toxic | 300 mg/kg | inactive | inactive | inactive | – | – | – | – | – | – | – | 1.82 U | 2.19 U | – | 22.14 µg | 1.96 nmol | – | –
C/C(=N\NC(=O)Nc1cccc2ccccc12)c1ccc(C)cc1 | – | – | 300 mg/kg | inactive | inactive | inactive | 300 mg/kg | – | – | 300 mg/kg | – | – | – | – | – | – | – | – | – | –
O=C(N/N=C/c1ccc(O)cc1)Nc1cccc2ccccc12 | – | – | – | inactive | – | inactive | 100 mg/kg | 100 mg/kg | – | 300 mg/kg | – | – | – | – | – | – | – | – | inactive | –
O=C(N/N=C/c1ccccc1[N+](=O)[O-])Nc1cccc2ccccc12 | Non-toxic | – | 300 mg/kg | inactive | inactive | – | 300 mg/kg | – | – | – | 300 mg/kg | – | – | – | – | – | – | – | – | –
O=C(N/N=C/c1ccc(Cl)cc1Cl)Nc1cccc2ccccc12 | – | Non-toxic | 300 mg/kg | – | – | – | – | 100 mg/kg | – | 300 mg/kg | 100 mg/kg | – | 300 mg/kg | 1.69 U | 1.65 U | – | 21.35 µg | 2.78 nmol | – | –
NC(=O)N1c2ccccc2C=Cc2ccccc21 [CARBAMAZEPINE] | – | – | 100 mg/kg | – | – | – | 100 mg/kg | 30 mg/kg | – | 300 mg/kg | 100 mg/kg | – | 300 mg/kg | – | – | – | – | – | – | –
C/C(=N\NC(=O)Nc1cccc2ccccc12)c1ccc(Cl)cc1Cl | – | Non-toxic | – | – | inactive | – | – | – | – | 300 mg/kg | 300 mg/kg | – | 300 mg/kg | – | – | – | – | – | – | Toxic
